Reference: ChEMBL document CHEMBL1142293, “Thiol-based angiotensin-converting enzyme 2 inhibitors: P1 modifications for the exploration of the S1 subsite” (Bioorg Med Chem Lett, 2008)

Assays:
Conditions in all cases: read-out: Ki app
[1] = molecular target: T1, Carboxypeptidase A1 (Homo sapiens, UniProt P15085); test: Inhibition of human recombinant carboxy peptidase A1 by fluorescence assay
T1 sequence (P15085 whole entry): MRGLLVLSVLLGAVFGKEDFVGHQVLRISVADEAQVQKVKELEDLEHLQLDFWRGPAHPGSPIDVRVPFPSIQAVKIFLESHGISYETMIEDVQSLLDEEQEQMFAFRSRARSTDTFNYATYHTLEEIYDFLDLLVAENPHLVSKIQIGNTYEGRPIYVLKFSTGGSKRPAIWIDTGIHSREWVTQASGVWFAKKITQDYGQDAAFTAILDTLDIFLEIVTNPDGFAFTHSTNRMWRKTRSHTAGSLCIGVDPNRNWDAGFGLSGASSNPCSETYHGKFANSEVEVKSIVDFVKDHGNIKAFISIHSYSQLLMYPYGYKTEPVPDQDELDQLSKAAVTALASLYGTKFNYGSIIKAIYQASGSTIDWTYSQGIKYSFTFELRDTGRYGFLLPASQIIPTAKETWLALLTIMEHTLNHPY

[2] = molecular target: Neprilysin (Homo sapiens, UniProt P08473); test: Inhibition of human recombinant NEP by fluorescence assay
How it was run: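 Recombinant human NEP at 0.15 nM was assayed with 2 μM FAM-[…]TAMRA)-NH2 substrate. Inhibitor was pre-incubated, then substrate added. Fluorescence gave Ki App, with average %CV 43%.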

[3] = molecular target: Angiotensin-converting enzyme (Homo sapiens, UniProt P12821); test: Inhibition of human recombinant ACE by fluorescence assay
How it was run: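 Recombinant human ACE at 0.5 nM was incubated with 10 μM MCA-Ala-Ser-Asp-Lys-Dap(DNP)-OH substrate. Buffer was 1 μM Zn(OAc)2, 100 μM TCEP reducing agent, 50 mM Hepes, 300 μM CHAPS and 300 mM NaCl, pH 7.5. Inhibitor was pre-incubated before substrate was added. Fluorescence read-out gave apparent Ki.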

[4] = molecular target: Angiotensin-converting enzyme 2 (Homo sapiens, UniProt Q9BYF1); test: Inhibition of human recombinant ACE2 by fluorescence assay
How it was run: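 Fluorescence assay with 0.4 nM recombinant human ACE2 and 30 μM MCA-Tyr-Val-Ala-Asp-Ala-Pro-Lys(DNP)-OH substrate. Pre-incubation with inhibitor preceded substrate addition. Apparent Ki was reported, with average %CV 45%. Thiols were diluted from 10 mM stocks in 50% aqueous acetonitrile just before assay.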

Sequence of Angiotensin-converting enzyme (P12821 whole entry): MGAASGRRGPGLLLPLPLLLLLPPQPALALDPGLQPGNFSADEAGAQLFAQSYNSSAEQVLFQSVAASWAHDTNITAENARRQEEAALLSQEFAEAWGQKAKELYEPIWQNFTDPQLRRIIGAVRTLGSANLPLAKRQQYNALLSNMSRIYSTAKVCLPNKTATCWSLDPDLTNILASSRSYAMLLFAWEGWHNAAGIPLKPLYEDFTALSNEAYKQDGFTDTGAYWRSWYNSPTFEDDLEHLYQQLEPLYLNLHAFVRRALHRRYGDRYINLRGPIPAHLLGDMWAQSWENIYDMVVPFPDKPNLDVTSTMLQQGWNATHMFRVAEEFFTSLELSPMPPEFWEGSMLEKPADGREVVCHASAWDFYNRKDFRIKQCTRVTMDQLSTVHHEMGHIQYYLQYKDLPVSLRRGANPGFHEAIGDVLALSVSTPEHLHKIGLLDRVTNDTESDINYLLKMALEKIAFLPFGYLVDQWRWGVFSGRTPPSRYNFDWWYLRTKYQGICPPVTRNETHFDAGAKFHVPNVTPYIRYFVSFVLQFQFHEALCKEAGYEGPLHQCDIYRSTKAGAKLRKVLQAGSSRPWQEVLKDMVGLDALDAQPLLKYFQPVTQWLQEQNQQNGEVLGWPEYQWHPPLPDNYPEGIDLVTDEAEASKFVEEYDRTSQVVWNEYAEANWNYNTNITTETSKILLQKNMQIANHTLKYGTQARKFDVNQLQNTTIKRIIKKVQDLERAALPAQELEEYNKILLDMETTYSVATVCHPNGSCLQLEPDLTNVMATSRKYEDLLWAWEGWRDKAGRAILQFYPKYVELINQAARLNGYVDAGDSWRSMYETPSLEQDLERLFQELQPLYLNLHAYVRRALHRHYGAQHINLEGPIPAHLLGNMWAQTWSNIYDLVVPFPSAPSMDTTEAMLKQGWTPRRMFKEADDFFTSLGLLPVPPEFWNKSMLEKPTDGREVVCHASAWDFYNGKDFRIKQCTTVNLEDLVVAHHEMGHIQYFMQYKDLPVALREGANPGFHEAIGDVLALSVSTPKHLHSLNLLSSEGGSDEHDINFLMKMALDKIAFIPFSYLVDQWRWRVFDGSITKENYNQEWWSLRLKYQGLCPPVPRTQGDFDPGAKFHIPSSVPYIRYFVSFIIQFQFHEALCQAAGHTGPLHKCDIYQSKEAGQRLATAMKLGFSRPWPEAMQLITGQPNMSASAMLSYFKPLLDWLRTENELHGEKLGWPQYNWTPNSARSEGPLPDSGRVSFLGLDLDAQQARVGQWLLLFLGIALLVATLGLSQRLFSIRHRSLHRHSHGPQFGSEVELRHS
Sequence of Angiotensin-converting enzyme 2 (Q9BYF1 whole entry): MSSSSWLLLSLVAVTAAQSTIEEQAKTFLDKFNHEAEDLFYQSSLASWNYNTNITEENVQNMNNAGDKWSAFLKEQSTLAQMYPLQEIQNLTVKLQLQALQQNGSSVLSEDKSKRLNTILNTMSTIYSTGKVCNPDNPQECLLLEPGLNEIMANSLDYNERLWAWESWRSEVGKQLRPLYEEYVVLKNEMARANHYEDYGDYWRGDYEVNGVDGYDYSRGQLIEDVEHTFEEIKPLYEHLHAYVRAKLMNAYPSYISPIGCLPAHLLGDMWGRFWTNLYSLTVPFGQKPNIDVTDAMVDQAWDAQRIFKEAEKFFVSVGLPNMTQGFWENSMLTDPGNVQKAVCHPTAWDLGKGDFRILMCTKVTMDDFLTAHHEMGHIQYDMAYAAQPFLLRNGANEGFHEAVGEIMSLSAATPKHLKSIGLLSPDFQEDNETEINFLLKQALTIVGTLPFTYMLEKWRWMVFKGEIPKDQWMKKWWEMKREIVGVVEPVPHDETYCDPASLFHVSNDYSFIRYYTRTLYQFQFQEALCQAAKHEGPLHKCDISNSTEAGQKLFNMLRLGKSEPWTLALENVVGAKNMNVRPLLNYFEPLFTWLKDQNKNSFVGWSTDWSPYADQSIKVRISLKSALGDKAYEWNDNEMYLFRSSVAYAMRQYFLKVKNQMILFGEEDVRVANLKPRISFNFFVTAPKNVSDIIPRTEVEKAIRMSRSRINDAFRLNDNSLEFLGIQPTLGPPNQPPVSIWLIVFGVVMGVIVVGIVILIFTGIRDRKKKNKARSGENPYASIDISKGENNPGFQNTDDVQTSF
Sequence of Neprilysin (P08473 whole entry): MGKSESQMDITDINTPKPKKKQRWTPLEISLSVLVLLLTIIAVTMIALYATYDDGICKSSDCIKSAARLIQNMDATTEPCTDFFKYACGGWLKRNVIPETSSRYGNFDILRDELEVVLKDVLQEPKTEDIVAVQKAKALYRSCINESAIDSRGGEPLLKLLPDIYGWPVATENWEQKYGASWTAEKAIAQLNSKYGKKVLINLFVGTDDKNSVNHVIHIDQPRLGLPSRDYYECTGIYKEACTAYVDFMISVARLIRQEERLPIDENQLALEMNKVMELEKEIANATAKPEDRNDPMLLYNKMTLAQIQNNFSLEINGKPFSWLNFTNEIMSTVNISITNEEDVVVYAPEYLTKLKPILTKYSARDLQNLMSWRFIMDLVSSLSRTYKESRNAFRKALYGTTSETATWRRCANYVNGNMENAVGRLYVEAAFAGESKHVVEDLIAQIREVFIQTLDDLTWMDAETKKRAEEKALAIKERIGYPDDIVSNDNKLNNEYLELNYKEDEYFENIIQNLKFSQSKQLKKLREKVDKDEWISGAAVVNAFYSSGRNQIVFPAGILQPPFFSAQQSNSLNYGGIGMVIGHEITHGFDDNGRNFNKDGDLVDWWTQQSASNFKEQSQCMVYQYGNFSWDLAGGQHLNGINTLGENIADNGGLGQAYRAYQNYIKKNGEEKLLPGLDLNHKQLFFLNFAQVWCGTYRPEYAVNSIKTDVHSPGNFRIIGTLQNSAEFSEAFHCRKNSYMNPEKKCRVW

Row | Structure (SMILES) | Ki [1] | Ki [2] | Ki [3] | Ki [4]
1 | O=C(N[C@@H](Cc1ccc(-c2ccccc2)cc1)C(=O)O)[C@H](S)Cc1ccccc1 | 0.31 µM | 1.3 nM | 520 nM | 1400 nM
2 | O=C(O)[C@H](Cc1ccc(-c2ccccc2)cc1)NC(=O)[C@@H](S)C1CCCCC1 | 12 µM | 1300 nM | 13000 nM | 65 nM
3 | O=C(O)[C@H](Cc1ccc(-c2ccccc2)cc1)NC(=O)[C@@H](S)C1CCC1 | 12 µM | 5.4 nM | 620 nM | 2.4 nM
4 | O=C(CS)N[C@@H](Cc1ccc(-c2ccccc2)cc1)C(=O)O | 1.7 µM | 13 nM | 16 nM | 320 nM
5 | CC[C@H](C)[C@H](S)C(=O)N[C@@H](Cc1ccc(-c2ccccc2)cc1)C(=O)O | 15 µM | 2.4 nM | 200 nM | 1.6 nM
6 | CC(C)(C)C[C@H](S)C(=O)N[C@@H](Cc1ccc(-c2ccccc2)cc1)C(=O)O | 22 µM | 2.6 nM | 2700 nM | 7.1 nM
7 | O=C(O)[C@H](Cc1ccc(-c2ccccc2)cc1)NC(=O)[C@@H](S)CC1CCCCC1 | 17 µM | 130 nM | 840 nM | 420 nM
8 | CC(C)C[C@H](S)C(=O)N[C@@H](Cc1ccc(-c2ccccc2)cc1)C(=O)O | 11 µM | 0.28 nM | 3.2 nM | 1.4 nM
9 | CC(C)(S)C(=O)N[C@@H](Cc1ccc(-c2ccccc2)cc1)C(=O)O | – | 730 nM | 3400 nM | 2300 nM
10 | O=C(O)[C@H](Cc1ccc(-c2ccccc2)cc1)NC(=O)[C@@H](S)C1CCCC1 | 12 µM | 38 nM | 700 nM | 1.8 nM
11 | O=C(O)[C@H](Cc1ccc(-c2ccccc2)cc1)NC(=O)[C@@H](S)c1ccccc1 | – | 410 nM | > 10000 nM | 84 nM

Continued by falling Ki [2], values first:

Row | Ki [1] | Ki [2] | Ki [3] | Ki [4] | Structure (SMILES)
12 | 32 µM | 140 nM | 210 nM | 550 nM | O=C(O)[C@H](Cc1ccc(-c2ccccc2)cc1)NC(=O)[C@@H](S)Cc1ccc2ccccc2c1
13 | 11 µM | 27 nM | 490 nM | 1.5 nM | CC[C@@H](C)[C@H](S)C(=O)N[C@@H](Cc1ccc(-c2ccccc2)cc1)C(=O)O
14 | 14 µM | 23 nM | 21 nM | 6.9 nM | C[C@H](S)C(=O)N[C@@H](Cc1ccc(-c2ccccc2)cc1)C(=O)O
15 | 17 µM | 13 nM | 200 nM | 1.5 nM | CC(C)[C@H](S)C(=O)N[C@@H](Cc1ccc(-c2ccccc2)cc1)C(=O)O
16 | 5 µM | 2.6 nM | 93 nM | 860 nM | O=C(O)[C@H](Cc1ccc(-c2ccccc2)cc1)NC(=O)[C@@H](S)CCc1ccccc1
17 | 8.9 µM | 1.2 nM | 9.3 nM | 1.8 nM | CCCC[C@H](S)C(=O)N[C@@H](Cc1ccc(-c2ccccc2)cc1)C(=O)O
18 | 1.2 µM | 1.1 nM | 30 nM | 86 nM | O=C(O)[C@H](Cc1ccc(-c2ccccc2)cc1)NC(=O)[C@@H](S)Cc1ccccc1
19 | 9.3 µM | 0.8 nM | 8.6 nM | 1.4 nM | CC[C@H](S)C(=O)N[C@@H](Cc1ccc(-c2ccccc2)cc1)C(=O)O
